SIRT5 block: SIRT5 desuccinylase inhibitors, primary screen, biochemical, fluorescence imaging, single point, set 5; NAD-dependent protein deacylase sirtuin-5, mitochondrial (Homo sapiens), Q9NXA8; Purified SirT5, succinyl-peptide AMC, trypsin-coupled fluorescence; inhibition, % at 15 µM; 1.1% of 330,000 active; AID 652115, 2013; in the data active means inhibition above about 15%
Target sequence (Q9NXA8 whole entry, looked up): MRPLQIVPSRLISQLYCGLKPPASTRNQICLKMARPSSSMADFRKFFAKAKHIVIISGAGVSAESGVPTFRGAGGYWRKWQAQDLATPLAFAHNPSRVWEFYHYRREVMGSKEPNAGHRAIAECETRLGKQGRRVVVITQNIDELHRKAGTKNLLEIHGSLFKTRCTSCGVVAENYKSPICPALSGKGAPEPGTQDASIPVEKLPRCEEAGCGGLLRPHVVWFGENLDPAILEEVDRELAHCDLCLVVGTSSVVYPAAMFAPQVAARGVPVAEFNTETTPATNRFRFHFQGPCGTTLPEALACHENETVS
miR122 inh: miR-122 Renilla sensor signal increase in Huh7, primary screen, miR-122 inhibitor project, cell-based, single point, plate reader. Huh7 miR-122 Renilla luciferase sensor, 48 h; neutral wells = 0, positive control = 100. activation (reporter increase), % at 12.5 µM. 0.3% of 340,000 active. AID 602342, 2012;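 active means mean replicate activation score at least 90 and every replicate individually at or above 90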;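 further: higher luciferase means less miR-122 activity so hits act as miR-122 inhibitors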
S100A4 inh HTS: inhibitors of S100A4-myosin IIA peptide binding, primary screen, biochemical, fluorescence polarization, TAMRA-MyoIIA peptide; inhibition, % at 10.7 µM; Protein S100-A4 (Homo sapiens), P26447; 0.14% of 360,000 active;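 active means mean inhibition of at least 70% across replicates, with every replicate also reaching that level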
Target sequence (P26447 whole entry, looked up): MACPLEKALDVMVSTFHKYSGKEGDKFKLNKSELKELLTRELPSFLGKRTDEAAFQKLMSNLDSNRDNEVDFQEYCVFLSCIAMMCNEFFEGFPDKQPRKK
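Material: S100A4 monomer protein / Buffer or medium: 50 mM HEPES pH 7.2, 10 mM CaCl2, 100 mM KCl / Times: 5 min incubation before reading / Benchmarks: neutral control DMSO, positive control TFP / Reagent: labelled myosin peptide probe, 5 nM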
E-sel inducer: E-selectin induction in HUVECs, primary screen, imaging, HUVEC, immunofluorescence imaging, single point | P16581 | normalized: neutral wells 0, TNF-alpha wells 100 | activation, % at 7.58 µM | 0.37% of 260,000 active;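 active means mean E-selectin-positive cell signal at least 10% of the positive control, reached in at least 60% of replicates, without over 20% cell loss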
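material = human umbilical vein endothelial cells (HUVEC), E-selectin induction | quantity = 3,000 cells/well | medium = EGM-2 growth medium on 0.1% gelatin-coated wells | technique = immunofluorescence imaging | read-out basis = % PE-positive cells | control set = TNF-alpha positive control, DMSO neutral control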
FGF22 binding: binders of human FGF22 protein, primary screen, FGF22 synaptogenesis inhibitor project, biophysical, thermal shift, single point | AID 651658, 2012 | recombinant FGF22 thermal shift, SYPRO orange fluorescence; percent of sucrose octasulfate shift, DMSO zero | 1.5% of 340,000 active | activity (Tm shift, normalised), % at 9.99 µM;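 active means mean Tm shift, scaled 0 neutral to 100 positive control, at about 1.3% or above, every replicate too, limit read from the data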
Target sequence (Q9HCT0 whole entry, looked up): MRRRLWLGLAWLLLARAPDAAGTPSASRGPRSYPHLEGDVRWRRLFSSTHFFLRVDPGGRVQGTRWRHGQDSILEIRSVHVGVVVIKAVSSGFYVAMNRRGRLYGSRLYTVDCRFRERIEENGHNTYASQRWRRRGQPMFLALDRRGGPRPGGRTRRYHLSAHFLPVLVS
* marks the source's active call; other numbers are inactive results; / = no result shown; [ ] = dose if it differs, or a comment. Hits are enriched below; roughly 2.5% of the tested compounds scored in any of these assays.

SMILES	SIRT5 block	miR122 inh	S100A4 inh HTS	E-sel inducer	FGF22 binding
Cn1c(=O)c2cc(NC(=S)NCc3ccccc3F)ccc2n1Cc1cccc(C(F)(F)F)c1	-4	33	-11	0	3.9*
CCC(Sc1nc2ccncc2[nH]1)C(=O)Nc1ccc(C)c(Cl)c1 (centres undefined)	-2	9	79*	0	0
O=C(OCC(=O)N1CCN(Cc2ccccc2)CC1)c1ccc(Cl)cc1	-2	/	3	/	44*
O=C(Nc1ccc2c(c1)[C@H]1C[C@@H](CC(=O)N3CCc4ccccc4C3)O[C@@H](CO)[C@H]1O2)Nc1ccccc1F	1	-4[16.7 µM]	0	0	0
COc1cccc(CNC(=O)C[C@H]2C=C[C@@H](NS(=O)(=O)c3ccccc3OC)[C@@H](CO)O2)c1	/	/	/	0	/
COc1ccccc1CC(=O)NNS(=O)(=O)c1ccc([N+](=O)[O-])cc1	25*	-2	1	-1	0
Cc1cccc(N2CCN(C(=O)c3cccc(N4C(=O)C5C6C=CC(C6)C5C4=O)c3)CC2C)c1 (centres undefined)	4	-2	-4	/	0
Cc1cc(-c2nnc(SCC(=O)c3ccc(F)cc3)o2)no1	-3	-4	-3	/	44*
O=C(C[C@H]1CC[C@H]2[C@@H](COC[C@@H](O)CN2S(=O)(=O)c2cccc(Cl)c2)O1)Nc1ccc(-c2ccccc2)cc1	19*	-5[16.7 µM]	2	0	/
Cc1ccc[n+](CC(=O)c2ccc(NC(=O)c3ccccc3)cc2)c1	2	/	0	/	44*
COCCN1C(=O)c2ccccc2C1c1nnnn1-c1ccc2c(c1)OCCO2 (centres undefined)	9	/	-2	4	0
CN(C)CCCOc1ccc(-c2cccc3nncn23)cn1	/	-9	0	0	43*
COc1ccc(C(CC(=O)N2CCCC(C)C2)c2c(OC)cc(OC)c3c(-c4ccccc4)cc(=O)oc23)cc1 (centres undefined)	/	92*	3	0	0
COc1ccc(S(=O)(=O)Nc2ccc3c(c2)C(=O)N([C@@H](C)CO)C[C@H](C)[C@@H](CN(C)Cc2ccc(Cl)c(Cl)c2)O3)cc1	1	2[16.7 µM]	-7	80*	1
Cc1cc(C)cc(NC(=O)CCCSc2nc3ccccc3[nH]2)c1	/	/	/	1	/
CCCCN1C(=O)/C(=C/C=C2\SCCN2C)SC1=S	5	/	23	38*	0
O=C(C[C@@H]1CC[C@@H](NS(=O)(=O)c2ccc(F)cc2)[C@@H](CO)O1)N1CCC(Cc2ccccc2)CC1	28*	/	4	-1	0
COc1ccc2c3c(n(C)c2c1)[C@@H](CO)N(C(=O)Nc1ccccc1F)CC31CCN(C(=O)c2ccccc2)CC1	/	/	/	0	/
COc1ccc(S(=O)(=O)N(C)C[C@@H]2OCCCC[C@H](C)Oc3ccc(NS(=O)(=O)c4ccc(C)cc4)cc3C(=O)N([C@@H](C)CO)C[C@@H]2C)cc1	20*	-4[16.7 µM]	-5	0	0
CCCN1C[C@H](C)[C@@H](OC)CN(C)C(=O)c2cc(NS(=O)(=O)c3ccccc3)ccc2OC[C@H]1C	31*	/	-1	0	0
CCCNC(=O)N1[C@@H](CO)[C@H](c2ccccc2)C12CN(C(=O)CC1CC1)C2	38*	/	-42	0	0
Cc1cc2[nH]c(=O)c(=O)[nH]c2cc1S(=O)(=O)Nc1ccccc1F	/	-5	-2	0	0
COc1ccc(/C=C/C(=O)Nc2cc(S(=O)(=O)N3CCCCC3)ccc2N2CCCCC2)cc1OC	/	-3	/	/	/
O=C(c1ccccn1)N1CC(=O)N2[C@H](CO)[C@H](c3ccc(C#Cc4ccccc4)cc3)[C@H]2C1	0	/	4	-1	/
COc1ccccc1CN(C)C(=O)C(c1ccccc1)c1ccccc1	-2	/	1	0	0
SMILES	SIRT5 block	miR122 inh	S100A4 inh HTS	E-sel inducer	FGF22 binding
C[C@H](CO)N1C[C@H](C)[C@@H](CN(C)CC2CC2)Oc2cc(C#CC3(O)CCCC3)ccc2S1(=O)=O	6	1[16.7 µM]	8	-1	-1
Cc1ccccc1COc1ccc(/C=C(\C#N)C(N)=O)cc1	0	3	-2	/	44*
CCC(=O)Nc1cc(C(=O)OCC(=O)c2ccc(Cl)cc2Cl)ccc1C	/	32	/	/	/
O=C(c1ccncc1)N1CC2(C1)[C@@H](c1ccccc1)[C@@H](CO)N2CC1CCCC1	18*	/	7	0	0
O=C(C[C@@H]1C[C@H]2c3cc(NS(=O)(=O)c4ccc(F)cc4)ccc3O[C@H]2[C@H](CO)O1)N1CCc2ccccc2C1	3	-6[16.7 µM]	5	0	0
COc1ccc(OCC(O)CNC(=O)c2ccccc2)cc1 (centres undefined)	/	/	5	77*	0
Cc1cccc(NS(=O)(=O)c2csc(C(N)=O)c2)c1	-1	111*	-4	0	0
O=S(=O)(Nc1ccc(Cl)cc1)c1cccc2nsnc12	11	120*	2	0	0
CC1CC(C)CN(CC(=O)c2cccs2)C1 (centres undefined)	1	-1	-2	5	0
CC(=O)NC1=NN(C(C)=O)C(C)(CC(=O)OC(C)(C)C)S1 (centres undefined)	1	/	-6	/	43*
O=C(NN1C(=O)/C(=C/C=C/c2ccccc2)SC1=S)c1ccncc1	22*	/	43	/	1
Cc1cccn2c(=O)c(/C=N/O)c(NCc3ccccc3)nc12	-2	/	-2	/	0

Compound activity deposited in PubChem BioAssay by Broad Institute.
